# TIM10 inh: inhibits growth of TIM10 yeast strain | S. cerevisiae TIM10 strain growth, BacTiter-Glo luminescence, 24 h | inhibition, % at 10 µM | hit rate 1.4% among 330,000;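 active = inhibition of 40% or more at the single tested concentration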;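 also: wild-type TIM10 isogenic control strain grown at permissive 25 °C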
# CHOP UPR activ: apoptotic UPR (CHOP) activation; activation, % at 10 µM; CHO-CHOP luciferase reporter, luminescence; percent of tunicamycin response over DMSO baseline; AID 449763; hit rate 0.34% among 330,000;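 active = at 10 µM dose, activation of 40% or more, normalized to positive control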;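 also: 100% = tunicamycin at 10 µg/mL and 0% = DMSO alone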
#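 Material: CHO-CHOP cells, stable luciferase reporter of PERK-eIF2a-CHOP signalling; quantity: 500 reporter cells seeded per well; buffer or medium: F12 medium containing 10% fetal bovine serum; compound: one dose, 10 µM in 0.5% DMSO; incubation: 6 h compound treatment, 37 °C; measured by: Steady-Glo luciferase luminescence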
# tim23-1 inh: tim23-1 yeast growth inhibition; hit rate 1.3% among 330,000; inhibition, % at 20 µM; S. cerevisiae tim23-1 growth, BacTiter-Glo luminescence, 24 h;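 active = growth inhibition of the mutant yeast at or above 50%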;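 also: temperature-sensitive mutant grown at 25 °C; plate controls were DMSO-treated mutant yeast for no effect and medium wells lacking yeast for full effect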
# XBP1 UPR activ: activators of adaptive arm of unfolded protein response (XBP1); AID 463104; activation, % at 20 µM; hit rate 0.33% among 330,000; CHO-XBP1 luciferase reporter, IRE1-XBP1 UPR activation, luminescence; percent of tunicamycin response, DMSO as zero;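 active = versus positive control, 20 µM dose yields 30% or more activation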;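 also: 100% = tunicamycin at 10 µg/mL and 0% = DMSO only wells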
#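 Material: CHO-XBP1 cells stably carrying IRE1-XBP1-driven luciferase reporter / Amount: 1000 cells per well / Compound: 20 µM, 1% DMSO / Times: 6 h treatment, 37 °C / Detection: luciferase luminescence / Measure: % activation of reporter signal versus tunicamycin and DMSO controls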
# tim10-1 inh: tim10-1 yeast growth inhibition; S. cerevisiae tim10-1 ts strain growth, BacTiter-Glo, 24 h; inhibition, % at 20 µM; hit rate 2.2% among 330,000; AID 463190;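 active = inhibition of at least 40%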;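 also: mutant grown at 25 °C; 0% = DMSO wells with yeast and 100% = wells holding no yeast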
# tim10 confirm: TIM10 yeast growth inhibition, confirmed; S. cerevisiae tim10 strain growth, BacTiter-Glo luminescence, 24 h; hit rate 63% among 4,600; AID 463215; shares compounds with TIM10 inh; inhibition, % at 10 µM;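 active = inhibition of yeast growth at or above a set limit in either of two replicates at 10 µM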;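 also: this counterscreen used the strain with wild-type TIM10; 0% = yeast with DMSO and 100% = medium wells lacking yeast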
# tim23-1 confirm: tim23-1 yeast growth inhibition, confirmed. S. cerevisiae tim23-1 growth, BacTiter-Glo luminescence, 24 h. shares compounds with tim23-1 inh. AID 463218. hit rate 83% among 4,400. inhibition, % at 20 µM;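 active = inhibition above about 39% in either of two replicate wells at 20 µM, limit read from the data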;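 also: temperature-sensitive tim23-1 mutant grown at 25 °C; 0% = DMSO wells with yeast and 100% = medium wells without yeast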
# * = called active by the depositor; · = no result shown. Most compounds without a hit are left out; they make up all but 3.9% or so of the library.
SMILES,TIM10 inh,CHOP UPR activ,tim23-1 inh,XBP1 UPR activ,tim10-1 inh,tim10 confirm,tim23-1 confirm
C=CCSc1n[nH]c(-c2ccc(OCCC)cc2)n1,46*,2,66*,2,21,41*,38*
O=c1c2ccc(Cl)cc2nc(-c2ccc([N+](=O)[O-])cc2)n1O,63*,-2,55*,2,33,45*,63*
N/C(=N\OC(=O)c1ccco1)c1ccccn1,8,2,-1,-3,5,·,·
CC1=CC(C)(C)NC(=S)N1C(C)c1ccccc1 (centres undefined),46*,0,62*,0,24,28,33
CCN(C[C@H]1N[C@@](Cc2ccccc2)(C(=O)OC)[C@H]2C(=O)N(C)C(=O)[C@@H]12)S(=O)(=O)c1ccc(-c2ccccc2)cc1,4,4,13,-2,4,·,·
Oc1c(Br)cc(Br)cc1CNc1ccccn1,51*,4,67*,-4,18,20,74*
C=CCSc1nc(O)c(CC)c(=O)n1C(C)CC (centres undefined),16,-1,26,-1,22,·,·
Cc1sc2nc(SCc3ccccc3)n(Cc3ccco3)c(=O)c2c1C,0,-1,16,-1,7,·,·
C[C@@]12C(=O)N(c3ccc(C(F)(F)F)cc3)C(=O)N1[C@@H]1c3ccccc3OC[C@@H]1[C@H]2c1ccccc1,7,1,31,0,19,·,·
COc1cc(NC(=O)C2C3CCC(O3)C2C(=O)O)cc(OC)c1 (centres undefined),-1,0,0,1,9,·,·
CCc1ccc(CN(C)C(=O)c2cc(COc3ccc(-n4cncn4)cc3)on2)cc1,56*,4,54*,-3,26,46*,52*
CCOC(=O)C1CCCN(C2CC(=O)N(c3ccc(N4C(=O)CC(N5CCCC(C(=O)OCC)C5)C4=O)cc3)C2=O)C1 (centres undefined),7,-2,5,-1,11,·,·
CC(C)(C)c1nn(-c2ccccc2)c2[nH]c(=O)c(C=O)cc12,72*,1,80*,-8,-23,91*,-44
COc1ccc(OC)c(-n2c(SCC(N)=O)nnc2-c2c[nH]c3ccccc23)c1,98*,-1,9,1,6,2,·
COCCC(=O)N1CCC(Oc2ccc(C(=O)NC(C)CCn3cccn3)cc2)CC1 (centres undefined),-1,1,9,0,5,·,·
COC(=O)CSc1nnc(CNc2ccc(Cl)cc2)n1-c1ccccc1,14,0,-272,-1,-22,·,·
Fc1ccc(C(c2nnnn2C2CCCC2)N2CCc3ccccc32)cc1 (centres undefined),45*,1,26,-2,30,18,·
O=C(NCc1ccccc1Cl)c1cc2ccccc2oc1=O,0,9,20,0,14,·,·
COc1ccc(O)c(-c2cc(-c3ccccc3Cl)[nH]n2)c1,50*,5,81*,0,39,57*,72*
CCOC(=O)/C(C#N)=C/c1cc2ccc(C)cc2nc1Cl,42*,1,56*,0,22,7,64*
CC1(C)Oc2ccc3ccc(=O)oc3c2[C@@H](O)[C@@H]1O,3,-2,1,0,-3,·,·
CO/C(N)=C(\C#N)N=Cc1ccccc1Cl,47*,3,52*,-3,23,11,64*
Cc1ccc(S(=O)(=O)CCC(=O)OCC(=O)NC2CCS(=O)(=O)C2)cc1 (centres undefined),-4,-1,-18,-3,-23,·,·
COc1cc(C(=O)O)c2c(c1C)OC(=O)c1c(C)cc(O)c(C=O)c1O2,-6,1,10,-2,4,·,·
C(=N\Nc1nc2ccccc2[nH]1)/c1cccc2cccnc12,67*,2,55*,0,26,55*,48*
COc1ccc(N(CC(=O)Nc2cc(Cl)ccc2OC)S(=O)(=O)c2c(C)[nH]c(=O)[nH]c2=O)cc1,44*,1,0,-10,-8,-3,·
CC(C)OP(=O)(OC(C)C)/C(C=O)=N\Nc1ccc([N+](=O)[O-])cc1,51*,4,67*,4,38,50*,67*
Cc1cccc(C(=O)Oc2ccc(/C=N/O)cc2)c1,42*,5,62*,7,28,32*,50*
CCC(C)(C)NC(=O)C(c1ccc(OC)cc1)N(C(=O)CCC(=O)Nc1cc(C)on1)c1ccc2c(c1)OCCO2 (centres undefined),2,1,14,-7,0,·,·
